3 compounds from ChEMBL document CHEMBL5678818, “Discovery of potent SOS1 inhibitors that block RAS activation via disruption of the RAS-SOS1 interaction” (Proc Natl Acad Sci U S A, 2019) can be followed below.

For test [1], the target named is Homeodomain-interacting protein kinase 3 (Homo sapiens) (UniProt Q9H422). The experiment in a line: Inhibition of HIPK3 (unknown origin) assessed as residual activity at 1000 nM by KINOMEscan analysis relative to control.
The target of test [2] is Receptor-interacting serine/threonine-protein kinase 2 (Homo sapiens) (UniProt O43353). The experiment in a line: Inhibition of RIPK2 (unknown origin) assessed as residual activity at 1000 nM by KINOMEscan analysis relative to control.
Sequence of Receptor-interacting serine/threonine-protein kinase 2 (Homo sapiens) (O43353 whole entry): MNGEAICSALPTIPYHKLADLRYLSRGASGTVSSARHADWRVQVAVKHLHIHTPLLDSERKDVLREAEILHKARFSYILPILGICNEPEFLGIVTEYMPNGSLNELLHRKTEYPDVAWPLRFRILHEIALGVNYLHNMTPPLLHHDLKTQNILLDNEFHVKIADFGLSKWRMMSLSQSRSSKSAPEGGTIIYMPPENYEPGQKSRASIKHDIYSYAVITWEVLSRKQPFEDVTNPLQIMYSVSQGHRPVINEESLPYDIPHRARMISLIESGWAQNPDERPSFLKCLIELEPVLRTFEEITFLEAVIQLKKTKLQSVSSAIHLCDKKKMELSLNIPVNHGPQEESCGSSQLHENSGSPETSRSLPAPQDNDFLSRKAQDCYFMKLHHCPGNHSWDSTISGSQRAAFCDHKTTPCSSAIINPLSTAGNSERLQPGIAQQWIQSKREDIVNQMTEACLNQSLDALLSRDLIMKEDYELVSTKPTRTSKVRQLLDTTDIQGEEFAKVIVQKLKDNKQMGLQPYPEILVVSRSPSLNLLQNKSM
Test [3] relates to Tyrosine-protein kinase ABL1 (Homo sapiens), P00519 [H396P]. The experiment in a line: Inhibition of nonphosphorylated ABL1 H396P mutant (unknown origin) assessed as residual activity at 1000 nM by KINOMEscan analysis relative to control.
The target of test [4] is Serine/threonine-protein kinase PAK 4 (Homo sapiens) (UniProt O96013). The experiment in a line: Inhibition of PAK4 (unknown origin) assessed as residual activity at 1000 nM by KINOMEscan analysis relative to control.
Sequence of Serine/threonine-protein kinase PAK 4 (Homo sapiens) (O96013 whole entry, looked up): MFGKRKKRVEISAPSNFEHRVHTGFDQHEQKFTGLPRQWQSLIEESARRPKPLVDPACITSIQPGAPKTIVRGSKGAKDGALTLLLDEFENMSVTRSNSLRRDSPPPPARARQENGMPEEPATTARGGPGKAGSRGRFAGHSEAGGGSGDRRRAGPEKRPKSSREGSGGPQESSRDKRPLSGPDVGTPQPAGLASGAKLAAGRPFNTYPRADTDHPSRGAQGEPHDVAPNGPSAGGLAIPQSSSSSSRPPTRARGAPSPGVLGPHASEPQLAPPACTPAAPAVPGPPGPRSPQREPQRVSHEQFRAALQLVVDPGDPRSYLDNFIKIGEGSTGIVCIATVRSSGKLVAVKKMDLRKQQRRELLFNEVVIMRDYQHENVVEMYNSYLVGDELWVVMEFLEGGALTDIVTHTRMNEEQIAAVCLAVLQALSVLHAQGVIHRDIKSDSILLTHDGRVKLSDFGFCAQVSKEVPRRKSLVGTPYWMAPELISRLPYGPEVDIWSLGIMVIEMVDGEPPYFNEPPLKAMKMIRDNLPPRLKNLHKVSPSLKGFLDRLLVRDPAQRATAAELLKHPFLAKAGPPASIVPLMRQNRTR
The target in test [5] is Mitogen-activated protein kinase kinase kinase 10 (Homo sapiens) (UniProt Q02779). The experiment in a line: Inhibition of MLK2 (unknown origin) assessed as residual activity at 1000 nM by KINOMEscan analysis relative to control.
Test [6] has as its system Tyrosine-protein kinase ABL1 (Homo sapiens), P00519 [H396P]. The experiment in a line: Inhibition of phosphorylated ABL1 H396P mutant (unknown origin) assessed as residual activity at 1000 nM by KINOMEscan analysis relative to control.
Test [7] concerns Tyrosine-protein kinase ABL1 (Homo sapiens), P00519 [Q252H]. The experiment in a line: Inhibition of phosphorylated ABL1 Q252H mutant (unknown origin) assessed as residual activity at 1000 nM by KINOMEscan analysis relative to control.
The target of test [8] is T1, Membrane-associated tyrosine- and threonine-specific cdc2-inhibitory kinase (Homo sapiens) (UniProt Q99640).
T1 sequence (whole entry): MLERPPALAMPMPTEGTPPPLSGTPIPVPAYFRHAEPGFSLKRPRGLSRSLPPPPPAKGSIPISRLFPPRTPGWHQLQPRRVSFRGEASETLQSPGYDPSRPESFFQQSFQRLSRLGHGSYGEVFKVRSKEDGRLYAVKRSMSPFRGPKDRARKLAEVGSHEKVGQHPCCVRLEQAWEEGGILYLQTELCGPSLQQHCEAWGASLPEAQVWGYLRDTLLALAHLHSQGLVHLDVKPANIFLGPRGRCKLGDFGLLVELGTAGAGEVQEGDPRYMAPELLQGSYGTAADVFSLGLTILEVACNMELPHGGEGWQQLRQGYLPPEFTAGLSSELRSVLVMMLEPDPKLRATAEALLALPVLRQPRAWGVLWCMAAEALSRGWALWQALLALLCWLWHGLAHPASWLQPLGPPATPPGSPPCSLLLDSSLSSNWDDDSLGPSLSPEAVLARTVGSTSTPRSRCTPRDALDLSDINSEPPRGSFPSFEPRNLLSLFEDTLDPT
The experiment in a line: Inhibition of PKMYT1 (unknown origin) assessed as residual activity at 1000 nM by KINOMEscan analysis relative to control.

Test [9] addresses Cyclin-dependent kinase-like 3 (Homo sapiens) (UniProt Q8IVW4). The experiment in a line: Inhibition of CDKL3 (unknown origin) assessed as residual activity at 1000 nM by KINOMEscan analysis relative to control.
Test [10] has as its target SRSF protein kinase 3 (Homo sapiens) (UniProt Q9UPE1). The experiment in a line: Inhibition of SRPK3 (unknown origin) assessed as residual activity at 1000 nM by KINOMEscan analysis relative to control.
Test [11] concerns the target Mitogen-activated protein kinase 6 (Homo sapiens) (UniProt Q16659). The experiment in a line: Inhibition of ERK3 (unknown origin) assessed as residual activity at 1000 nM by KINOMEscan analysis relative to control.
Test [12] concerns the target T2, Aurora kinase A (Homo sapiens) (UniProt O14965).
T2 sequence (whole entry): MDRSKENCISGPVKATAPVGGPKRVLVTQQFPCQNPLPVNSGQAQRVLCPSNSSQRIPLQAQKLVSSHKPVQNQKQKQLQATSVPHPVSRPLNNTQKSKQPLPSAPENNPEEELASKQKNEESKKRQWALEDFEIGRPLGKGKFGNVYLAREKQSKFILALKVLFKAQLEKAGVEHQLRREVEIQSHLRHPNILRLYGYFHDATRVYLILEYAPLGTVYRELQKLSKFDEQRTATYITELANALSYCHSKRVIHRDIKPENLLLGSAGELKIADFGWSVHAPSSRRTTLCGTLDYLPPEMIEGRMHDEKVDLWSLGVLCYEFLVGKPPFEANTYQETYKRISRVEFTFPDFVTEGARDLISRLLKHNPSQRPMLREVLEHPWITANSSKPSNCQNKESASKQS
The experiment in a line: Inhibition of AURKA (unknown origin) assessed as residual activity at 1000 nM by KINOMEscan analysis relative to control.

Test [13] concerns Mast/stem cell growth factor receptor Kit (Homo sapiens), P10721 [L576P]. The experiment in a line: Inhibition of KIT L576P mutant (unknown origin) assessed as residual activity at 1000 nM by KINOMEscan analysis relative to control.
For test [14], the target named is Serine/threonine-protein kinase PLK1 (Homo sapiens) (UniProt P53350). The experiment in a line: Inhibition of PLK1 (unknown origin) assessed as residual activity at 1000 nM by KINOMEscan analysis relative to control.
Sequence of Serine/threonine-protein kinase PLK1 (Homo sapiens) (P53350 whole entry): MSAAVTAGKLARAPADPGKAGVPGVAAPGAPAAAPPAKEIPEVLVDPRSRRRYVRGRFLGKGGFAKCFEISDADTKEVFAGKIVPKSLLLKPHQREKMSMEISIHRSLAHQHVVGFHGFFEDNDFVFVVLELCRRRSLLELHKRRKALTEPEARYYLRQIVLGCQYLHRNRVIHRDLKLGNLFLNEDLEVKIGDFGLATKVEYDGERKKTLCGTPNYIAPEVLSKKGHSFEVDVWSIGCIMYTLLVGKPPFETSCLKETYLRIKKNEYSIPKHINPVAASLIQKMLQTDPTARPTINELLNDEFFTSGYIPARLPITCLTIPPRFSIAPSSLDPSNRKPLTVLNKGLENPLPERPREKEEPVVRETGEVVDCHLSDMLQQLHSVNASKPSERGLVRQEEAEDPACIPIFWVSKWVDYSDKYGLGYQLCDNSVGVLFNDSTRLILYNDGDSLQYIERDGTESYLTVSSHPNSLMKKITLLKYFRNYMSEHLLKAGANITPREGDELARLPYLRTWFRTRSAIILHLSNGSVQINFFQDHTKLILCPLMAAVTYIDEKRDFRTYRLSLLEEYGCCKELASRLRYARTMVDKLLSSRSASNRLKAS
In test [15] the test system is eIF-2-alpha kinase GCN2 (Homo sapiens), Q9P2K8 [S808G]. The experiment in a line: Inhibition of GCN2 S808G mutant […] domain (unknown origin) assessed as residual activity at 1000 nM by KINOMEscan analysis relative to control.
Test [16] deals with Tyrosine-protein kinase ABL1 (Homo sapiens), P00519 [Q252H]. The experiment in a line: Inhibition of nonphosphorylated ABL1 Q252H mutant (unknown origin) assessed as residual activity at 1000 nM by KINOMEscan analysis relative to control.
The target in test [17] is Mitotic checkpoint serine/threonine-protein kinase BUB1 (Homo sapiens) (UniProt O43683). The experiment in a line: Inhibition of BUB1 (unknown origin) assessed as residual activity at 1000 nM by KINOMEscan analysis relative to control.
The subject of test [18] is NCI-H358. The experiment in a line: Antiproliferative activity against human NCI-H358 cells assessed as inhibition of cell viability incubated for 72 hrs by Cell Titer Glo assay. The class given is functional, cell-based. Conditions: NCI-H358, 72 h. The gist of the method: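 NCI-H358 cells (KRAS G12C mutant) were sourced from ATCC.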
On the technique in general: Cellular ATP, detected with luciferase, serves as a proxy for viable cell number.

Sequence of Mitogen-activated protein kinase 6 (Homo sapiens) (Q16659 whole entry): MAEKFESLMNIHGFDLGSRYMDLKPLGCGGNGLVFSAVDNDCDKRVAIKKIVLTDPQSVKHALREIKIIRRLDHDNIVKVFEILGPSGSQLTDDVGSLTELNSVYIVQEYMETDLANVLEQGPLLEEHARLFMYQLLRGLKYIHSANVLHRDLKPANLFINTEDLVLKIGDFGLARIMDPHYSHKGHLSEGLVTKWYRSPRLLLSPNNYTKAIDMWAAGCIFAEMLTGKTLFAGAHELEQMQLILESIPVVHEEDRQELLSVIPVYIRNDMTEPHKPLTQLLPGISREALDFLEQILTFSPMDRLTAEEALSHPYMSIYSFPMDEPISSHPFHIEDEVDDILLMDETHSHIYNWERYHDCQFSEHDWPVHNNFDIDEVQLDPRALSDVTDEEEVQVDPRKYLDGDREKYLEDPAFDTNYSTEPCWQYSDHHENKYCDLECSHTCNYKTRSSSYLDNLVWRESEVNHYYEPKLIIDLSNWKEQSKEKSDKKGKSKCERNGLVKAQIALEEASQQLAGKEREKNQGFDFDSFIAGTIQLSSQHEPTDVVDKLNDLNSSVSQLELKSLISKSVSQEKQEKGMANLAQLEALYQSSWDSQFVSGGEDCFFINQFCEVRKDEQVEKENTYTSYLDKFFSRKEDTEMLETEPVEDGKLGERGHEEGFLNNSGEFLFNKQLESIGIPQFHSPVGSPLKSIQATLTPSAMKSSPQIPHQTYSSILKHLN
Sequence of SRSF protein kinase 3 (Homo sapiens) (Q9UPE1 whole entry, looked up): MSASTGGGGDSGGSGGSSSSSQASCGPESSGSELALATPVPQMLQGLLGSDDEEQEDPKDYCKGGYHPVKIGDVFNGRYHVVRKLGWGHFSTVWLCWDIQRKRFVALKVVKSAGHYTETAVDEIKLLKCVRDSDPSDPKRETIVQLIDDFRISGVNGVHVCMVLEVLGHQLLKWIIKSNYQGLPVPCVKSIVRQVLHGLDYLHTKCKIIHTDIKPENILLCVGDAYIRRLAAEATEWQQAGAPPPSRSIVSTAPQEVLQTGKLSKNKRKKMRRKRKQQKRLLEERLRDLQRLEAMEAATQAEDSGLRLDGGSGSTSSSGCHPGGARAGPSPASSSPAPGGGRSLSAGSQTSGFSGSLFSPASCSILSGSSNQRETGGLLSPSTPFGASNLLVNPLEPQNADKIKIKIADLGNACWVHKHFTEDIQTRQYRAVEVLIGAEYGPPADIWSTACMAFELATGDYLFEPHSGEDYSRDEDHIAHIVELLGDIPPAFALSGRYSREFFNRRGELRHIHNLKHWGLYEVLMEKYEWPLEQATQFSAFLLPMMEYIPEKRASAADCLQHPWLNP
Sequence of Cyclin-dependent kinase-like 3 (Homo sapiens) (Q8IVW4 whole entry, looked up): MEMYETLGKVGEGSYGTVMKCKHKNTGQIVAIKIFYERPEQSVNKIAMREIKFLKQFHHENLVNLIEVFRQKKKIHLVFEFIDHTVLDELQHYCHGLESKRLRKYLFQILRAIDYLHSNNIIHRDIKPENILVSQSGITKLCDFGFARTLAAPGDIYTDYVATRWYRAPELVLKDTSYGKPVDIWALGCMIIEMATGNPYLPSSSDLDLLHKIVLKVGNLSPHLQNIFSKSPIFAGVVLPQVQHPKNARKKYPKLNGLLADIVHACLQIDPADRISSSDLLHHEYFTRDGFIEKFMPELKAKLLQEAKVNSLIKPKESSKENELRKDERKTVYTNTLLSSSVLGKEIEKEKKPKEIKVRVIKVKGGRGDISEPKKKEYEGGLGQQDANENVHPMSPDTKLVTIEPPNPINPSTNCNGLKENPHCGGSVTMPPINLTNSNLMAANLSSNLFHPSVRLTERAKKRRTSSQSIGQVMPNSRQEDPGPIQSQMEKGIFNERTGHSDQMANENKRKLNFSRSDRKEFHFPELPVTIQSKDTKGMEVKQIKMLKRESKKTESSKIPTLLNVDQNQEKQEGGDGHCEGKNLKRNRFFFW
Sequence of Homeodomain-interacting protein kinase 3 (Homo sapiens) (Q9H422 whole entry, looked up): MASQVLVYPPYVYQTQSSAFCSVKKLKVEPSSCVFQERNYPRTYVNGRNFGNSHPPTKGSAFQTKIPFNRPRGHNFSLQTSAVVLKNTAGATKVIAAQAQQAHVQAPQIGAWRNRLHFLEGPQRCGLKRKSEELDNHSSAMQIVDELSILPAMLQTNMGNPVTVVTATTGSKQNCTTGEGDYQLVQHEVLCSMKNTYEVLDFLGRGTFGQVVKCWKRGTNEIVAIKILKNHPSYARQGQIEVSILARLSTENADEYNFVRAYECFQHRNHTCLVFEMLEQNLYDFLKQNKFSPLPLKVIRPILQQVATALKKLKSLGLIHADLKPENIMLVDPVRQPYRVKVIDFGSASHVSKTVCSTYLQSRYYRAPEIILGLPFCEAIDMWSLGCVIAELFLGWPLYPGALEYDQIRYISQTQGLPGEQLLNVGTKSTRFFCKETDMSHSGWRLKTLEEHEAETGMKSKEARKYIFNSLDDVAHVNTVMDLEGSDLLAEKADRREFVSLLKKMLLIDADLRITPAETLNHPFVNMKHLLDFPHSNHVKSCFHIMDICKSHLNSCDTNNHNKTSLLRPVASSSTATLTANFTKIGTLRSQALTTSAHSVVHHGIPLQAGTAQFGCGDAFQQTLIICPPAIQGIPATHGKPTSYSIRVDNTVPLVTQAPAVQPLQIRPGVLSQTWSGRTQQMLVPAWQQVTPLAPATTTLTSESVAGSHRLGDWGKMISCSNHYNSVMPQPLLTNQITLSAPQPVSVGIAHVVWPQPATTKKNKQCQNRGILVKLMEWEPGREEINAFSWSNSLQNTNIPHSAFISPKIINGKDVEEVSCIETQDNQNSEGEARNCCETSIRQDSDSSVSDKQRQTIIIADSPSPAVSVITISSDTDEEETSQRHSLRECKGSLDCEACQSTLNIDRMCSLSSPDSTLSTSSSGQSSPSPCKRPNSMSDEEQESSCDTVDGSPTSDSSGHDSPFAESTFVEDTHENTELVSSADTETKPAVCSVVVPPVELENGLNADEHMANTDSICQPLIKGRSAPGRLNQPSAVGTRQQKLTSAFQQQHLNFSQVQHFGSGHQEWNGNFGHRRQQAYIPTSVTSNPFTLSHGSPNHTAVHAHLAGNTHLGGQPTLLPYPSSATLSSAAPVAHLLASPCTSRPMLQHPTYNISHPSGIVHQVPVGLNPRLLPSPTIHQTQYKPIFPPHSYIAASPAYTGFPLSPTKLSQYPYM

Consider `COc1cc2ncnc(N[C@H](C)c3cccc4ccccc34)c2cc1OC`, for which the Activity in test [1] was 88%; in [2], 99%; in test [3], 100%; in [4] it was 100%; in test [5], 97%; in [6], 93%. The Activity in test [7] amounted to 92%; in test [8], 100%; in [9], 84%; in test [10], 100%; in test [11], 94%; in [12], 91%. Moreover, the Activity in test [13] was found to be 95%; in [14], 92%; in [15] it was 100%; in test [16], 100%; in test [17] it was 100%.

As to `CNCc1ccccc1-c1csc([C@@H](C)Nc2nc(C)nc3cc(OC)c(OC)cc23)c1` [BAY-293], the IC50 in [18] was found to be 3.48 µM.

Turning to `COc1cc2nc(C)nc(N[C@H](C)c3cccc(-c4cn[nH]c4)c3)c2cc1OC`, the Activity came out at 69% in test [1]; 73% in test [2]; 71% in [3]; 86% in test [4]; 42% in test [5]; 91% in test [6]. In addition, the Activity is 95% in test [7]; 53% in test [8]; 87% in [9]; 93% in test [10]; 100% in test [11]; 89% in test [12]. Besides, the Activity in test [13] came out at 85%; in test [14], 100%; in test [15], 100%; in test [16], 45%; in test [17], 100%. In test [18], the IC50 is 13.6 µM.

The IC50 is the concentration at which inhibition is half-maximal.
